Results as given in ChEMBL document CHEMBL1629654, “Breakthrough Aspergillus fumigatus and Candida albicans double infection during caspofungin treatment: laboratory characteristics and implication for susceptibility testing” (2009).
≈ marks a conversion by molar mass, not a printed value. Calls of active or inactive are those of the source. No cut-off for these calls is given here.

Columns and labels:
[1] = tested on: Candida albicans; assay: Antimicrobial activity against Candida albicans isolate S at 5 ug/ml grown on RPMI 1640 medium after 48 hrs by disk diffusion method; assay type: functional
In short: (§1)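 Disk diffusion on 90-mm RPMI 1640 with 2% glucose agar or on Mueller-Hinton agar. Plates were swabbed in three directions with a yeast suspension of 1–5 × 10^6 cells/ml. Paper disks (6 mm) held 1, 5 or 25 µg drug. Zone diameters were read at 24 and 48 h; values are means of two experiments.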

[2] = tested on: Candida albicans; assay: Antimicrobial activity against Candida albicans isolate S at 25 ug/ml grown on RPMI 1640 medium after 48 hrs by disk diffusion method; assay type: functional; in short: as §1
[3] = tested on: Nakaseomyces glabratus; assay: Antimicrobial activity against Candida glabrata after 48 hrs by NCCLS microdilution method; assay type: functional
[4] = tested on: Pichia kudriavzevii; assay: Antimicrobial activity against Candida krusei after 48 hrs by NCCLS microdilution method; assay type: functional
[5] = tested on: Clavispora lusitaniae; assay: Antimicrobial activity against Candida lusitaniae after 48 hrs by NCCLS microdilution method; assay type: functional
[6] = tested on: Candida parapsilosis; assay: Antimicrobial activity against Candida parapsilosis after 48 hrs by NCCLS microdilution method; assay type: functional; conditions: Lodderomyces parapsilosis
[7] = tested on: Candida albicans; assay: Antimicrobial activity against Candida albicans after 48 hrs by broth microdilution method; assay type: functional
[8] = tested on: Nakaseomyces glabratus; assay: Antimicrobial activity against Candida glabrata after 48 hrs by broth microdilution method; assay type: functional
[9] = tested on: Pichia kudriavzevii; assay: Antimicrobial activity against Candida krusei after 48 hrs by broth microdilution method; assay type: functional
[10] = tested on: Candida tropicalis; assay: Antimicrobial activity against Candida tropicalis after 48 hrs by broth microdilution method; assay type: functional
[11] = tested on: Candida albicans; assay: Antimicrobial activity against Candida albicans after 48 hrs by Etest; assay type: functional
[12] = tested on: Candida albicans; assay: Antimicrobial activity against Candida albicans after 48 hrs by 50% endpoint M27-A2 method; assay type: functional
[13] = tested on: Pichia kudriavzevii; assay: Antimicrobial activity against Candida krusei after 48 hrs by 50% endpoint M27-A2 method; assay type: functional
[14] = tested on: Candida tropicalis; assay: Antimicrobial activity against Candida tropicalis after 48 hrs by 50% endpoint M27-A2 method; assay type: functional
[15] = tested on: Kluyveromyces marxianus; assay: Antimicrobial activity against Candida kefyr after 48 hrs by 50% endpoint M27-A2 method; assay type: functional
[16] = tested on: Clavispora lusitaniae; assay: Antimicrobial activity against Candida lusitaniae after 48 hrs by 50% endpoint M27-A2 method; assay type: functional
[17] = tested on: Meyerozyma guilliermondii; assay: Antimicrobial activity against Candida guilliermondii after 48 hrs by 50% endpoint M27-A2 method; assay type: functional
[18] = tested on: Nakaseomyces glabratus; assay: Antimicrobial activity against Candida glabrata after 24 hrs by M27-A3 method; assay type: functional
[19] = tested on: Candida tropicalis; assay: Antimicrobial activity against Candida tropicalis after 24 hrs by M27-A3 method; assay type: functional
[20] = tested on: Kluyveromyces marxianus; assay: Antimicrobial activity against Candida kefyr after 24 hrs by M27-A3 method; assay type: functional
[21] = tested on: Clavispora lusitaniae; assay: Antimicrobial activity against Candida lusitaniae after 24 hrs by M27-A3 method; assay type: functional
[22] = tested on: Meyerozyma guilliermondii; assay: Antimicrobial activity against Candida guilliermondii after 24 hrs by M27-A3 method; assay type: functional
[23] = tested on: Debaryomyces hansenii; assay: Antimicrobial activity against Candida famata after 24 hrs by M27-A3 method; assay type: functional
[24] = tested on: Candida albicans; assay: Antimicrobial activity against Candida albicans isolate R after 24 hrs by microdilution method; assay type: functional
In short: (§2)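 Broth microdilution in microtiter plates, read spectrophotometrically at 490 nm. MIC taken as the lowest drug dilution giving 50% growth inhibition. C. krusei […] run as control in each run. Read at 24 h and 48 h; trailing growth noted at 48 h.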

[25] = tested on: Candida albicans; assay: Antimicrobial activity against Candida albicans isolate C after 24 hrs by microdilution method; assay type: functional; in short: as §2
[26] = tested on: Candida albicans; assay: Antimicrobial activity against Candida albicans isolate R after 48 hrs by Etest; assay type: functional
In short: (§3)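 Etest on RPMI 1640 agar with 2% glucose, performed according to the manufacturer's recommendations.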

[27] = tested on: Candida albicans; assay: Antimicrobial activity against Candida albicans isolate R after 48 hrs by microdilution method; assay type: functional; in short: as §2
[28] = tested on: Candida albicans; assay: Antimicrobial activity against Candida albicans isolate C after 48 hrs by EUCAST microdilution method; assay type: functional
In short: (§4)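 EUCAST broth microdilution, plates read spectrophotometrically at 490 nm. MIC is the lowest dilution giving 50% growth inhibition. C. krusei […] control included in each run.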

[29] = tested on: Candida albicans; assay: Antimicrobial activity against Candida albicans isolate C after 48 hrs by Etest; assay type: functional
In short: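 Etest on RPMI 1640 agar with 2% glucose, run per the manufacturer's instructions. Index and control clinical blood isolates were tested in parallel.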

[30] = tested on: Candida albicans; assay: Antimicrobial activity against Candida albicans obtained from tracheal suction of patient 5 days after admission by EUCAST microdilution method; assay type: functional; conditions: Trachea, 120 h; in short: as §4
[31] = tested on: Candida albicans; assay: Antimicrobial activity against Candida albicans obtained from urine of patient 21 days after admission by EUCAST microdilution method; assay type: functional; conditions: 504 h; in short: as §4
[32] = tested on: Candida albicans; assay: Antimicrobial activity against Candida albicans obtained from hemodialysis catheter tip 35 days after admission by Etest; assay type: functional; in short: as §3
[33] = tested on: Candida albicans; assay: Antimicrobial activity against Candida albicans isolate R obtained from urine of patient 38 days after admission by Etest; assay type: functional; in short: as §3
[34] = tested on: Candida albicans; assay: Antimicrobial activity against Candida albicans isolate S infected in NMRI mouse assessed as decrease in kidney bacterial burden at 6 mg/kg, ip measured on day 4; assay type: functional, organism-based; set-up: dose 6 mg/kg
[35] = tested on: Candida albicans; assay: Antimicrobial activity against Candida albicans isolate R at 1 ug/ml grown on RPMI 1640 medium after 24 hrs by disk diffusion method; assay type: functional; in short: as §1
[36] = tested on: Candida albicans; assay: Antimicrobial activity against Candida albicans isolate R at 1 ug/ml grown on Muller-Hinton agar medium after 24 hrs by disk diffusion method; assay type: functional; in short: as §1
[37] = tested on: Candida albicans; assay: Antimicrobial activity against Candida albicans isolate R at 25 ug/ml grown on Muller-Hinton agar medium after 24 hrs by disk diffusion method; assay type: functional; in short: as §1
[38] = tested on: Candida albicans; assay: Antimicrobial activity against Candida albicans isolate R at 1 ug/ml grown on RPMI 1640 medium after 48 hrs by disk diffusion method; assay type: functional; in short: as §1
[39] = tested on: Candida albicans; assay: Antimicrobial activity against Candida albicans isolate R at 5 ug/ml grown on RPMI 1640 medium after 48 hrs by disk diffusion method; assay type: functional; in short: as §1
[40] = tested on: Candida albicans; assay: Antimicrobial activity against Candida albicans isolate R at 25 ug/ml grown on RPMI 1640 medium after 48 hrs by disk diffusion method; assay type: functional; in short: as §1
[41] = tested on: Candida albicans; assay: Antimicrobial activity against Candida albicans isolate R at 1 ug/ml grown on Muller-Hinton agar medium after 48 hrs by disk diffusion method; assay type: functional; in short: as §1
[42] = tested on: Candida albicans; assay: Antimicrobial activity against Candida albicans isolate S at 1 ug/ml grown on RPMI 1640 medium after 24 hrs by disk diffusion method; assay type: functional; in short: as §1
[43] = tested on: Candida albicans; assay: Antimicrobial activity against Candida albicans isolate S at 25 ug/ml grown on RPMI 1640 medium after 24 hrs by disk diffusion method; assay type: functional; in short: as §1
[44] = tested on: Candida albicans; assay: Antimicrobial activity against Candida albicans isolate S at 5 ug/ml grown on Muller-Hinton agar medium after 24 hrs by disk diffusion method; assay type: functional; in short: as §1
[45] = tested on: Pichia kudriavzevii; assay: Antimicrobial activity against Candida krusei after 48 hrs
[46] = tested on: Candida albicans; assay: Antimicrobial activity against Candida albicans after 48 hrs
[47] = tested on: Nakaseomyces glabratus; assay: Antimicrobial activity against Candida glabrata after 48 hrs
[48] = tested on: Meyerozyma guilliermondii; assay: Antimicrobial activity against Candida guilliermondii after 48 hrs by M27-A method
[49] = tested on: Clavispora lusitaniae; assay: Antimicrobial activity against Candida lusitaniae after 48 hrs by 80% endpoint M27-A method

SMILES: CC[C@H](C)C[C@H](C)CCCCCCCCC(=O)N[C@H]1C[C@@H](O)[C@@H](NCCN)NC(=O)[C@@H]2[C@@H](O)CCN2C(=O)[C@H]([C@H](O)CCN)NC(=O)[C@H]([C@H](O)[C@@H](O)c2ccc(O)cc2)NC(=O)[C@@H]2C[C@@H](O)CN2C(=O)[C@H]([C@@H](C)O)NC1=O [CASPOFUNGIN]
- inhibition zone (IZ) [1]: 21 mm
- inhibition zone (IZ) [2]: 26.4 mm
- MIC90 [3]: 1 µg/mL (≈ 0.915 µM)
- MIC90 [4]: 1 µg/mL (≈ 0.915 µM)
- MIC90 [5]: 2 µg/mL (≈ 1.83 µM)
- MIC90 [6]: 2 µg/mL (≈ 1.83 µM)
- MIC90 [7]: 0.25 µg/mL (≈ 0.229 µM)
- MIC90 [8]: 0.5 µg/mL (≈ 0.457 µM)
- MIC90 [9]: 2 µg/mL (≈ 1.83 µM)
- MIC90 [10]: 0.25 µg/mL (≈ 0.229 µM)
- MIC90 [11]: 0.25 µg/mL (≈ 0.229 µM)
- MIC90 [12]: 0.5 µg/mL (≈ 0.457 µM)
- MIC90 [13]: 2 µg/mL (≈ 1.83 µM)
- MIC90 [14]: 1 µg/mL (≈ 0.915 µM)
- MIC90 [15]: 1 µg/mL (≈ 0.915 µM)
- MIC90 [16]: 2 µg/mL (≈ 1.83 µM)
- MIC90 [17]: 1 µg/mL (≈ 0.915 µM)
- MIC90 [18]: 0.06 µg/mL (≈ 0.0549 µM)
- MIC90 [19]: 0.06 µg/mL (≈ 0.0549 µM)
- MIC90 [20]: 0.015 µg/mL (≈ 0.0137 µM)
- MIC90 [21]: 0.25 µg/mL (≈ 0.229 µM)
- MIC90 [22]: 1 µg/mL (≈ 0.915 µM)
- MIC90 [23]: 1 µg/mL (≈ 0.915 µM)
- MIC [24]: 1 µg/mL (≈ 0.915 µM)
- MIC [25]: ≤ 0.06 µg/mL
- MIC [26]: > 32 µg/mL
- MIC [27]: 1 µg/mL (≈ 0.915 µM)
- MIC [28]: ≤ 0.06 µg/mL
- MIC [29]: 0.06 µg/mL (≈ 0.0549 µM)
- MIC [30]: 0.25 µg/mL (≈ 0.229 µM)
- MIC [31]: 1 µg/mL (≈ 0.915 µM)
- MIC [32]: 32 µg/mL (≈ 29.3 µM)
- MIC [33]: > 32 µg/mL
- Activity [34]: Active
- inhibition zone (IZ) [35]: 6.2 mm
- inhibition zone (IZ) [36]: 6.1 mm
- inhibition zone (IZ) [37]: 13.4 mm
- inhibition zone (IZ) [38]: 6.2 mm
- inhibition zone (IZ) [39]: 6.2 mm
- inhibition zone (IZ) [40]: 11.9 mm
- inhibition zone (IZ) [41]: 6.1 mm
- inhibition zone (IZ) [42]: 10.7 mm
- inhibition zone (IZ) [43]: 25.3 mm
- inhibition zone (IZ) [44]: 19.2 mm
- MIC90 [45]: 1 µg/mL (≈ 0.915 µM)
- MIC90 [46]: 0.25 µg/mL (≈ 0.229 µM)
- MIC90 [47]: 0.25 µg/mL (≈ 0.229 µM)
- MIC90 [48]: > 8 µg/mL
- MIC90 [49]: 1 µg/mL (≈ 0.915 µM)
